Article PMC7398576 (Oncogene, 2020)

Legend:
[1] = target: FLAG-p53-94-312 DNA-binding domain (Homo sapiens, UniProt P04637); assay: Differential scanning fluorimetry; conditions: 100 μM compound, 4.5 μM protein
How it was run: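 FLAG-p53 94–312 expressed in E. coli (pET-28b), purified on M2 beads and FLAG-peptide eluted. DSF with 4.5 μM protein, 100 μM test compound and 5× SYPRO Orange in 50 mM HEPES pH7.4, 150 mM NaCl, 2 mM DTT, 2% DMSO. Heated 25→95 °C at 1 °C/min, read every 0.5 °C at 610 nm, quadruplicate. ΔTm taken against DMSO wells.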

[2] = target: TAF1 bromodomain 2 (aa 1501–1635) (Homo sapiens, UniProt P21675); assay: Differential scanning fluorimetry; assay type: binding; conditions: 100 μM compound, 4.5 μM protein
Chain of TAF1 bromodomain 2 (aa 1501–1635) (P21675 1522-1656): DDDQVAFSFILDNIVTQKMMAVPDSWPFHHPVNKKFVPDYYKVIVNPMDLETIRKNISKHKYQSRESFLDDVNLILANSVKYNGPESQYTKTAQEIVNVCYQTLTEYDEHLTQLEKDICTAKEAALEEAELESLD
How it was run: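 TAF1 second bromodomain (residues 1501–1635) purified by Ni-NTA and size exclusion. Thermal shift with 4.5 μM protein, 100 μM compound and 5× SYPRO Orange in HEPES pH7.4/150 mM NaCl/2 mM DTT/2% DMSO. Ramp 25–95 °C at 1 °C/min, fluorescence at 610 nm every 0.5 °C, four replicates. ΔTm relative to DMSO reference.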

TCF1 [3] = target: T1, TCF1 (Homo sapiens, UniProt P36402); assay: Biotinylated oligonucleotide pull down assay, FLAG-TCF1; assay type: biochemical
T1 sequence (P36402 whole entry): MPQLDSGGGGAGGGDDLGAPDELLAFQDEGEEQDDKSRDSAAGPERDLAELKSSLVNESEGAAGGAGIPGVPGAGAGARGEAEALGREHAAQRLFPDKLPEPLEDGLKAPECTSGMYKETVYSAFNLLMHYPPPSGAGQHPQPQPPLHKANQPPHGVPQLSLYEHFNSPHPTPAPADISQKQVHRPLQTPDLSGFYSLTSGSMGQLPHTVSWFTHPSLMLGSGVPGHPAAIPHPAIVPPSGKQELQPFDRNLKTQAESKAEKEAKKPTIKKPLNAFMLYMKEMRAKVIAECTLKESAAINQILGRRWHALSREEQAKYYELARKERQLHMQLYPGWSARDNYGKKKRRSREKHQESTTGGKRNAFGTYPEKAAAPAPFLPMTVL

C57BL/6 mice = assay: Radiation toxicity in mice; assay type: in vivo, mouse
p53 [4] = target: T2, p53 (Homo sapiens, UniProt P04637); assay: Trypsin digestion sensitivity of p53; assay type: biochemical
TCF1 [5] = target: T1, TCF1; assay: TCF1-specific zinc finger competition assay; assay type: biochemical
c-Myc = c-Myc (Homo sapiens, UniProt P01106); assay: ChIP of transiently expressed c-Myc; assay type: cell-based
Chain of c-Myc (P01106 whole entry): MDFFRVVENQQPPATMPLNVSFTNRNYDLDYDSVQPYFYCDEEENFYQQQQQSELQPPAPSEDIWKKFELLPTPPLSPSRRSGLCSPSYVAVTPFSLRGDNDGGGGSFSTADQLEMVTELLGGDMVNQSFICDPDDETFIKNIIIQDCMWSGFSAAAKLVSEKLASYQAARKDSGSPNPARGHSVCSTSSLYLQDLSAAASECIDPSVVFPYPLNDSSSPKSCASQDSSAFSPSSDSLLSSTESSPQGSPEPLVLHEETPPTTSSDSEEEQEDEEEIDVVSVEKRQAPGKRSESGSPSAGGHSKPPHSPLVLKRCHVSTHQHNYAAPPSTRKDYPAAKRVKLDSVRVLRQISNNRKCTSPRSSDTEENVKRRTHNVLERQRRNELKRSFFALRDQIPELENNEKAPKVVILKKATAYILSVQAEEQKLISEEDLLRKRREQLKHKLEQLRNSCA
Chain of c-Myc (P61244 whole entry partner): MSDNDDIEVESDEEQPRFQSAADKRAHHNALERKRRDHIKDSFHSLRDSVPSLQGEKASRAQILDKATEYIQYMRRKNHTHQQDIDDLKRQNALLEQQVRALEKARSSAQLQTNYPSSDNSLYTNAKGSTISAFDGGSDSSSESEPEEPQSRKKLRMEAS
How it was run: (§1)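 ChIP by standard procedure, read by SYBR Green real-time PCR of target promoters. Antibodies: anti-HA tag (C29F4) for p63, p73 and c-MYC; KH95 for E2F1.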

p53 [6] = target: T2, p53; assay: ZF1-Nluc/ZF2-Cluc DNA-binding competition assay; assay type: biochemical; conditions: at low micromolar concentrations
HCT116-p53−/− cells = assay: Western blot in HCT116-p53−/− cells; assay type: cell-based
RET oncogene = conditions: cited from earlier work
[7] = system: G-quadruplex DNA structures; conditions: cited from earlier work
p53-Cluc fusion protein = p53-Cluc fusion protein (UniProt P04637+P08659, D436G/I423L/L530R); assay: p53-Cluc luciferase fragment complementation DNA-binding assay; assay type: biochemical; conditions: read-out: IC50, inhibition of p53 sequence-specific DNA binding in vitro
How it was run: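 The cell-free reaction used crude E. coli BL21(DE3) extracts: ZF1-Nluc plus p53-Cluc, each expressed from pET-28b with 1 mM IPTG and 0.1 mM ZnCl2 at 18 °C for 18 h. DNA was 50 ng plasmid carrying 12 paired ZF1/p53 sites. Buffer was 100 mM potassium phosphate pH 7.8, 1 mM ZnCl2, 5% glycerol, 1 mM DTT. After 35 min at 32 °C, luciferin/ATP substrate was added, 10 min at 23 °C, then luminescence read. Three experiments.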

p53 [8] = target: T2, p53; assay: p53-responsive luciferase reporter assay in transfected H1299 cells; assay type: cell-based; conditions: 6 h treatment
How it was run: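 H1299 cells (p53-null; 50,000/well) transfected 24 h by lipofection with 20 ng BP100-luciferase reporter, 5 ng CMV-lacZ and 0.2 ng CMV-p53. Then 6 h test compound. Activity expressed as luciferase/β-galactosidase ratio.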

p73β-A156I = p73β-A156I (Homo sapiens, UniProt O15350, A156I); assay: ChIP of p73β-A156I temperature-sensitive mutant; assay type: cell-based; conditions: 32 °C
Chain of p73β-A156I (O15350 1-499 isoform O15350-2 A156I): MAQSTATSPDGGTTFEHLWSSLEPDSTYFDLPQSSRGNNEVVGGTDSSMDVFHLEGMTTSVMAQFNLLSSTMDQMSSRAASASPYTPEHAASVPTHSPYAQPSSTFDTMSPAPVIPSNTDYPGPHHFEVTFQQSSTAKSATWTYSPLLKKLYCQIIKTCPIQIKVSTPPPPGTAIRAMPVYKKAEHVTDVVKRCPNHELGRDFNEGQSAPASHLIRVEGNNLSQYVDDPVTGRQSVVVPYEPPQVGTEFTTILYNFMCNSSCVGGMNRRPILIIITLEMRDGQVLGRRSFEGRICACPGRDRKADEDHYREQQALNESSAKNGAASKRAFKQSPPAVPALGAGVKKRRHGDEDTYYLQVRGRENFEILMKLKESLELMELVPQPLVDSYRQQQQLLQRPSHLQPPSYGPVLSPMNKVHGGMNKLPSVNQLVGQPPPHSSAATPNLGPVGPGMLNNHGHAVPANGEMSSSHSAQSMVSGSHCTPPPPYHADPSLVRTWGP
How it was run: as §1

p53 [9] = target: T2, p53; assay: ChIP of p53 at target promoters in U2OS cells; assay type: cell-based
How it was run: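 U2OS cells in DMEM/10% FBS, given test compound alone or with IR for 4 h. Chromatin immunoprecipitation with DO-1 anti-p53. Precipitated DNA quantified by SYBR Green real-time PCR with primers for the p21 and MDM2 promoters.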

p53 [10] = target: T2, p53; assay: In vitro oligomer formation of HA-p53 and FLAG-p53; assay type: biochemical
[11] = target: zinc finger proteins (ZF1-Nluc/ZF2-Cluc complementation) (Photinus pyralis, UniProt P08659, D436G/I423L/L530R); assay: ZF1-Nluc/ZF2-Cluc complementation in the absence of p53; assay type: biochemical
SJSA cells = assay: Western blot in SJSA cells; assay type: cell-based; conditions: 5–20 μM
How it was run: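 SJSA cells (MDM2-amplified) were co-treated with the MDM2 inhibitor Nutlin and test compound for 32 h. Lysis was in NP-40/Tris buffer with protease inhibitors, followed by SDS-PAGE and western blot for p53 level and target-gene induction, including p21.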

Foxo1 = assay: Foxo1-responsive luciferase reporter assay in transfected H1299 cells; assay type: cell-based; conditions: 6 h treatment
How it was run: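 H1299 cells (50,000/well) lipofected for 24 h with 20 ng 3IRS-luciferase Foxo1 reporter, 5 ng CMV-lacZ and 10 ng CMV-Foxo1, then exposed to compound for 6 h. Readout: luciferase normalised to β-galactosidase activity.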

p63γ-A167P = p63γ-A167P (Homo sapiens, UniProt Q9H3D4, A206P); assay: ChIP of p63γ-A167P temperature-sensitive mutant; assay type: cell-based; conditions: 32 °C
Chain of p63γ-A167P (Q9H3D4 40-487 isoform Q9H3D4-5 A206P limits assumed): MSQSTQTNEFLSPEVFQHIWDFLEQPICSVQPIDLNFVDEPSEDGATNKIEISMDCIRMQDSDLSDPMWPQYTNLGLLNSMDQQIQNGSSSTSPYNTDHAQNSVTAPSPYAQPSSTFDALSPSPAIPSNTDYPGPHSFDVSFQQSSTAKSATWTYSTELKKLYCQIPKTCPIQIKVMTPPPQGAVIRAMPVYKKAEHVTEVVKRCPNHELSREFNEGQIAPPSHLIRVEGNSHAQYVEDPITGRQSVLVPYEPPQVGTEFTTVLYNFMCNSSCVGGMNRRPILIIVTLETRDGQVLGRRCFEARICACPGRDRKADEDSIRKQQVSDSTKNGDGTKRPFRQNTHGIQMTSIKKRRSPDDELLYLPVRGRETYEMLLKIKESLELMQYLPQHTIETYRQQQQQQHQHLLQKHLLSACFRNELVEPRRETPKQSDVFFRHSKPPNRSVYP
How it was run: as §1

Primary mouse thymocytes = assay: Primary mouse thymocytes, radiation-induced apoptosis and viability; assay type: cell-based
p53 [12] = target: T2, p53; assay: Glutaraldehyde crosslinking of p53 in H1299 extract; assay type: biochemical; conditions: 10 μM NSC194598
How it was run: (§2)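 H1299 cells transiently transfected with pcDNA3 FLAG-tagged wild-type or mutant p53 were lysed in HEPES buffer (50 mM HEPES pH 8.0, 5 mM EDTA, 150 mM NaCl, 0.5% NP-40, protease inhibitors) and spun to clear. Lysate was held with 10 μM test compound for 20 min at 23 °C. It was then crosslinked with 0.01–0.1% glutaraldehyde for 5 min at 23 °C and quenched with Tris-HCl pH 8.0 to 100 mM. Monomer, dimer and tetramer were read by western blot (FL393).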

p53 [13] = target: p53 (Homo sapiens, UniProt P04637, R175H); assay: as above; assay type: biochemical; conditions: 10 μM NSC194598
How it was run: as §2

H1299-p53-A138V cells = assay: Western blot in H1299-p53-A138V temperature-sensitive cells; assay type: cell-based; conditions: activated at 32 °C, 8 h
How it was run: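 H1299 (p53-null) cells stably carrying temperature-sensitive p53-A138V were grown in DMEM with 10% FBS. They were kept at 39 °C or shifted to 32 °C with test compound for 8 h. Cells were lysed in 50 mM Tris-HCl pH 8.0, 5 mM EDTA, 150 mM NaCl, 0.5% NP-40 and protease inhibitors. p53 and target genes were resolved by SDS-PAGE and western blot.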

[14] = system: MDM2-mediated ubiquitination of p53; assay: In vivo ubiquitination assay in H1299 cells; assay type: cell-based; conditions: H1299, 5 h treatment
How it was run: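 H1299 cells co-transfected (PEI, 36 h) with 2 μg His6-ubiquitin, 0.2 μg p53 and 2 μg MDM2 plasmids, then treated 5 h. Lysed in 6 M guanidinium buffer, bound to Ni-NTA 16 h at 23 °C, washed with urea buffers (pH8.0 then 6.3). Imidazole/SDS elution 20 min at 23 °C, DO-1 western blot.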

p53 [15] = target: T2, p53; assay: Biotinylated oligonucleotide pull down assay, p53 western blot; assay type: biochemical; conditions: for Inhibition of p53 DNA binding in oligonucleotide pull down: full-length p53
How it was run: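 Pull-down: p53 (~0.1 μl E. coli lysate, 100 ng) with 2 μg poly(dI-dC) and 100 ng biotinylated duplex oligo carrying the p53 site, in Tris pH7.2/150 mM NaCl DNA-binding buffer, 30 min at 4 °C. Captured on streptavidin magnetic beads 30 min at 4 °C, washed three times, boiled, p53 western blot. Pre-treated bead-bound FLAG-p53: 10 μM, 30 min, washed 3 min or 3 h, FLAG-peptide eluted.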

p63γ = p63γ (Homo sapiens, UniProt Q9H3D4); assay: ZF1-Nluc/ZF2-Cluc DNA-binding competition assay, p63γ; assay type: biochemical; conditions: at low micromolar concentrations
Chain of p63γ (Q9H3D4 40-487 isoform Q9H3D4-5 limits assumed): as the sequence (Q9H3D4 40-487 isoform Q9H3D4-5 A206P limits assumed) above, with P167A counted along it

[16] = system: p53 target genes (p21, MDM2, PUMA) in U2OS cells; assay: Western blot / RT-PCR of p53 level and target genes in U2OS cells; assay type: cell-based, human
E2F1 = E2F1 (Homo sapiens, UniProt Q01094); assay: ChIP of E2F1-ER fusion protein; assay type: cell-based; conditions: tamoxifen-regulated E2F1-ER fusion protein
Chain of E2F1 (Q01094 whole entry, the tested form may be a part): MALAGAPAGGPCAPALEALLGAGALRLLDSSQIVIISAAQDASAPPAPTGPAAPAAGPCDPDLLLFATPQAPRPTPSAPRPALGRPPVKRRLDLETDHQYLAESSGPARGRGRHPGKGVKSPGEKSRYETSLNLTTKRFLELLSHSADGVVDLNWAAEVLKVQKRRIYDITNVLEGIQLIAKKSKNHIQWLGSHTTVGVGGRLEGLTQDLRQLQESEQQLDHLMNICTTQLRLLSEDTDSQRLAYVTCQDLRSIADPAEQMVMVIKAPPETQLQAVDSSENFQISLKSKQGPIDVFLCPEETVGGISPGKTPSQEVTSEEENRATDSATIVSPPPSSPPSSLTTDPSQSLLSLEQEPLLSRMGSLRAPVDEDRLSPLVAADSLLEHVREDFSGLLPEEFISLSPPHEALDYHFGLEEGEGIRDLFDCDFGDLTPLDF
How it was run: as §1

p73β = p73β (Homo sapiens, UniProt O15350); assay: ZF1-Nluc/ZF2-Cluc DNA-binding competition assay, p73β; assay type: biochemical; conditions: at low micromolar concentrations
Chain of p73β (O15350 1-499 isoform O15350-2, species assumed): as the sequence (O15350 1-499 isoform O15350-2 A156I) above, with I156A counted along it

full-length luciferase = full-length luciferase (Photinus pyralis, UniProt P08659); assay: Full-length luciferase activity; assay type: biochemical, Firefly
[17] = U2OS, compound alone, 10, 20 μM

## [O-][n+]1c(CN2CCCCC2)nc2cccc3c2c1-c1ccccc1-3 [NSC194598]
[1]
  Increase in melting temperature (ΔTm) of FLAG-94-312: 0.5 °C
[2]
  Effect on melting temperature of TAF1 bromodomain 2: did not affect
TCF1 [3]
  Inhibition of TCF1 DNA binding in oligonucleotide pull down: did not inhibit
C57BL/6 mice; data not shown
  p53 or PARP cleavage in the thymus of treated animals (western blot): did not reveal increase of p53 or PARP cleavage
C57BL/6 mice; single i.p. injection of 80 μg, 8 Gy
  Body weight after irradiation: did not prevent body weight loss
C57BL/6 mice; single i.p. injection of 80 μg, 8 Gy, 40-day observation
  Survival after irradiation: statistically significant improvement in survival
p53 [4]
  p53 sensitivity to trypsin digestion: did not change sensitivity to trypsin digestion
TCF1 [5]
  Effect on TCF1 competition with zinc finger protein: without effect
c-Myc
  DNA binding of c-Myc (ChIP): did not inhibit
p53 [6]
  Inhibition of p53 DNA binding in competition assay: inhibited
HCT116-p53−/− cells
  Induction of p21 and MDM2 in p53-null cells: did not induce p21 and MDM2
RET oncogene
  Transcription of RET oncogene: inhibits the transcription of RET oncogene
[7]
  Binding to G-quadruplex DNA structures: binds G-quadruplex DNA structures
p53-Cluc fusion protein
  IC50: 0.18 µM
p53 [8]
  p53 activation of p53-responsive luciferase reporter: inhibited
p73β-A156I
  In vivo DNA binding by p73β-A156I (ChIP): inhibited
p53 [9]; [17]
  p53 occupancy at the p21 promoter (ChIP), compound alone: increased p53 occupancy
p53 [9]; irradiated U2OS cells, 4 hrs
  p53 occupancy at p21 and MDM2 promoters (ChIP): reduced p53 occupancy
p53 [10]
  Oligomer formation of HA-p53 and FLAG-p53: did not inhibit oligomer formation
[11]
  Effect on ZF1-Nluc/ZF2-Cluc complementation readout: did not stimulate readout
SJSA cells
  p53 accumulation and p21 expression in SJSA versus U2OS: much weaker p53 accumulation and p21 expression
Foxo1
  Foxo1 activation of its luciferase reporter: did not inhibit
p63γ-A167P
  In vivo DNA binding by p63γ-A167P (ChIP): inhibited
Primary mouse thymocytes; 1 μM or higher, with IR
  p53 level in irradiated thymocytes: reduced p53 level
Primary mouse thymocytes; 0.5–10 μM, 6 h, dose-dependent
  PARP and Caspase 3 cleavage after IR: blocked PARP and Caspase 3 cleavage
Primary mouse thymocytes; 20 hours after 5 Gy IR, 5 μM
  Thymocyte viability after IR (trypan blue exclusion): increased thymocyte viability
Primary mouse thymocytes; high concentrations, no IR
  p53 level and cleaved PARP, compound alone: caused p53 accumulation
Primary mouse thymocytes; no IR
  Thymocyte viability with compound alone (trypan blue exclusion): did not lose viability
p53 [12]
  Crosslinking banding pattern of dimer and tetramer, wt p53: detected changes in the banding pattern
p53 [13]
  Crosslinking pattern of R175H conformational mutant: did not affect the crosslinking pattern
H1299-p53-A138V cells
  p21 induction and p53 level in H1299-p53-A138V: inhibited p21 induction without changing p53 level
[14]
  MDM2-mediated ubiquitination of p53: had no effect
p53 [15]; 2.5 μM NSC194598
  Inhibition of DNA binding of p53 DNA-binding domain (90–312) (pull down): still showed inhibition
  Inhibition of DNA binding of p53 deletion mutant 1–360 (pull down): strongly inhibited
  Inhibition of DNA binding of p53 deletion mutant 90–393 (pull down): strongly inhibited
p53 [15]; 10 μM for 30 min, wash 3 min
  DNA binding of compound-treated FLAG-p53 after short wash: did not bind DNA
p53 [15]; 10 μM for 30 min, wash 3 h
  DNA binding of compound-treated FLAG-p53 after extensive wash: regained DNA-binding activity
p53 [15]
  Inhibition of p53 DNA binding in oligonucleotide pull down: inhibited p53 DNA binding
p63γ
  Inhibition of p63γ DNA binding in competition assay: inhibited
[16]; MDM2 inhibitor Nutlin or doxorubicin
  p21 induction after p53 activation by Nutlin and doxorubicin: inhibited p21 induction
[16]; U2OS after irradiation
  p21, MDM2, PUMA protein and mRNA expression: inhibition of p21, MDM2, PUMA protein and mRNA expression
[16]; U2OS, 40 μM
  p53 target gene expression, compound alone at 40 μM: decline in p53 target gene expression
[16]; U2OS, 4 h treatment
  Decrease of MDM2/p53 ratio: ~ 50%
[16]; [17]
  p53 level and target genes p21 and MDM2, compound alone: caused p53 accumulation and upregulation of target genes p21 and MDM2
[16]; compound alone
  p53 mRNA level: no increase in p53 mRNA level
  γH2AX and p53 Ser15 phosphorylation (DNA damage): no increase of γH2AX or p53 Ser15 phosphorylation
E2F1
  DNA binding of E2F1 (ChIP): did not inhibit
p73β
  Inhibition of p73β DNA binding in competition assay: inhibited

## Cc1ccc(C(=O)Cn2c3c(sc2=N)CCCC3)cc1 [PFTα, Pifithrin-α, reference compound]
[11]
  Effect on ZF1-Nluc/ZF2-Cluc complementation readout: inhibited
full-length luciferase
  Effect on activity of full-length luciferase: inhibited
p53 [15]
  Inhibition of p53 DNA binding in oligonucleotide pull down: had no effect
